These results are taken from ChEMBL document CHEMBL3232870, “Discovery of 3-(4-methanesulfonylphenoxy)-N-[1-(2-methoxy-ethoxymethyl)-1H-pyrazol-3-yl]-5-(3-methylpyridin-2-yl)-benzamide as a novel glucokinase activator (GKA) for the treatment of type 2 diabetes mellitus” (Bioorg Med Chem, 2014).

The test system of one experiment is Mus musculus. Nature of the experiment: Antidiabetic activity in po dosed C57BL/J6 mouse assessed as reduction of glucose AUC preincubated for 30 mins followed by glucose challenge measured after 30 to 180 mins by oral glucose tolerance test.
On to `COCCOCn1ccc(NC(=O)c2cc(Oc3ccc(S(C)(=O)=O)cc3)cc(-c3ncccc3C)c2)n1`, for which the Activity result is “Dose-dependent effect”.

A further experiment deals with T1, Hexokinase-4 (Homo sapiens) (UniProt P35557).
T1 sequence (whole entry): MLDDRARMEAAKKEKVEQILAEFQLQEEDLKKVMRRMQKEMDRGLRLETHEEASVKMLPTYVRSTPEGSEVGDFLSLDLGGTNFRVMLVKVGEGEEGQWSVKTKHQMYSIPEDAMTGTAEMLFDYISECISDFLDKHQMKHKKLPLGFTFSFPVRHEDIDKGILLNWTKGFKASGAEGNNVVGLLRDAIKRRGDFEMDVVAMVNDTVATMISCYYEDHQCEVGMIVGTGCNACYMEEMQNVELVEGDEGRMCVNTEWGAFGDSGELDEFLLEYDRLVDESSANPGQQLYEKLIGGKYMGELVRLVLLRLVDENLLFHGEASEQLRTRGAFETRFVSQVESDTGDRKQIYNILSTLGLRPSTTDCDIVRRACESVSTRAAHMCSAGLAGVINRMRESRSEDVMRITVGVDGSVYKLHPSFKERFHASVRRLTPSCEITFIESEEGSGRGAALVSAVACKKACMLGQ
Nature of the experiment: Activity of recombinant human pancreatic glucokinase assessed as glucose half-maximal saturation concentration. The essentials: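 Purified recombinant human pancreatic glucokinase coupled enzymatic assay, compounds in DMSO. Buffer: HEPES pH 7.4, KCl, MgCl2, DTT, ATP, NADP, G6PDH. Half-saturation glucose concentration S0.5 was reported. Values are means of three duplicate runs.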
For `COC(CNCc1csc(NC(=O)c2cc(Oc3ccc(S(C)(=O)=O)cc3)cc(-c3ncccc3C)c2)n1)OC`, the S50 worked out at 0.57 mM.
Same read-out and setting: the result for `Cc1cccnc1-c1cc(Oc2ccc(S(C)(=O)=O)cc2)cc(C(=O)Nc2ccn(C)n2)c1` reads 3.89 mM.
On the same count and under the same terms, the result for `COCCN(C)Cc1csc(NC(=O)c2cc(Oc3ccc(S(C)(=O)=O)cc3)cc(-c3ncccc3C)c2)n1` reads 4.56 mM; that for `CCN(CC)Cc1csc(NC(=O)c2cc(Oc3ccc(S(C)(=O)=O)cc3)cc(-c3ncccc3C)c2)n1`, 5.79 mM; that for `COCC(C)NCc1csc(NC(=O)c2cc(Oc3ccc(S(C)(=O)=O)cc3)cc(-c3ncccc3C)c2)n1` (centres undefined), 2.27 mM.
For the compound `CCNC(=O)Cc1csc(NC(=O)c2cc(Oc3ccc(S(C)(=O)=O)cc3)cc(-c3ncccc3C)c2)n1`, the S50 stood at 4.35 mM.
The same measure, in the same setting: the result for `CCCNCc1csc(NC(=O)c2cc(Oc3ccc(S(C)(=O)=O)cc3)cc(-c3ncccc3C)c2)n1` reads 4.51 mM; that for `Cc1cccnc1-c1cc(Oc2ccc(S(C)(=O)=O)cc2)cc(C(=O)Nc2ccn(CCN3CCOCC3)n2)c1`, 3.54 mM.
As to `COCCOCn1ccc(NC(=O)c2cc(Oc3ccc(S(C)(=O)=O)cc3)cc(-c3ncccc3C)c2)n1`, the S50 came out at 2.33 mM.
`Cc1cccnc1-c1cc(Oc2ccc(S(C)(=O)=O)cc2)cc(C(=O)Nc2nc(CN3CCOCC3)cs2)c1`: the S50 was 3.24 mM.
The same measure, in the same setting: the result for `Cc1cccnc1-c1cc(Oc2ccc(S(C)(=O)=O)cc2)cc(C(=O)Nc2nc(CC(=O)NC3CC3)cs2)c1` reads 1.78 mM; that for `Cc1cccnc1-c1cc(Oc2ccc(S(C)(=O)=O)cc2)cc(C(=O)Nc2nc(CNC(C)C)cs2)c1`, 3.98 mM; that for `Cc1cccnc1-c1cc(Oc2ccc(S(C)(=O)=O)cc2)cc(C(=O)Nc2nc(CN3CCN(C)CC3)cs2)c1`, 3.44 mM.
Same read-out and setting: the result for `Cc1cccnc1-c1cc(Oc2ccc(S(C)(=O)=O)cc2)cc(C(=O)Nc2nc(CN3CCNCC3)cs2)c1` reads 3.08 mM.
For `Cc1cccnc1-c1cc(Oc2ccc(S(C)(=O)=O)cc2)cc(C(=O)Nc2ncc(F)s2)c1`, the S50 was 1.95 mM.
Same read-out and setting: the result for `Cc1cccnc1-c1cc(Oc2ccc(S(C)(=O)=O)cc2)cc(C(=O)Nc2nccs2)c1` reads 2.01 mM.
As for `COCCN(CCOC)Cc1csc(NC(=O)c2cc(Oc3ccc(S(C)(=O)=O)cc3)cc(-c3ncccc3C)c2)n1`, the S50 worked out at 5.43 mM.
On the same count and under the same terms, the result for `C#CCNCc1csc(NC(=O)c2cc(Oc3ccc(S(C)(=O)=O)cc3)cc(-c3ncccc3C)c2)n1` reads 2.21 mM.
